Screens as filed in PubChem.
SF1 activator: activators of human SF-1, primary screen, cell-based, CHO-K1, Gal4-SF-1 LBD, luciferase luminescence; CHO-K1 Gal4-SF-1 LBD luciferase reporter; % increase over DMSO SF-1-specific signal; AID 522, 2006; Steroidogenic factor 1 (Homo sapiens), Q13285; activation, % at 10 µM; 65,000 compounds, 1.9% hits;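 active = activation above the mean activation of all tested compounds plus 3 SD, cut at about 50% in these data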
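Assay system – CHO-K1 cells with Gal4–hSF-1 LBD chimera plus Gal4-driven luciferase · Quantity – 4,000 cells per well · Times – compound added 1 h post-seeding, 20 h exposure at 37 °C, 5% CO2 · Measured by – luciferase light emission · Benchmarks – DMSO and mock-transfected background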
E coli RNAP: E. coli RNAP inhibitors, biochemical. 62,000 compounds, 0.2% hits. DNA-directed RNA polymerase subunit beta (Escherichia coli (strain K12)), P0A8V2. AID 559, 2006. inhibition, %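 (tested at 10 µM)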. E. coli RNA polymerase, fluorescence transcription assay; in the data active = inhibition above about 20%;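 also: 0% = enzyme without compound and 100% = no enzyme blank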
TNAP act DEA: human TNAP enzyme activators, primary screen, biochemical, luminescent, intermediate phosphate acceptor level; Alkaline phosphatase, tissue-nonspecific isozyme (Homo sapiens), P05186; purified TNAP, CDP-star luminescence, 100 mM DEA, 30 min; stronger effect = higher value; scale: 0 levamisole-inhibited, 1 vehicle-only enzyme; activation factor at 20 µM; 64,000 tested, under 10 active; AID 813, 2007;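 active = activation factor of at least 2 at 20 µM, relative to controls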
Target sequence (P05186 whole entry, looked up): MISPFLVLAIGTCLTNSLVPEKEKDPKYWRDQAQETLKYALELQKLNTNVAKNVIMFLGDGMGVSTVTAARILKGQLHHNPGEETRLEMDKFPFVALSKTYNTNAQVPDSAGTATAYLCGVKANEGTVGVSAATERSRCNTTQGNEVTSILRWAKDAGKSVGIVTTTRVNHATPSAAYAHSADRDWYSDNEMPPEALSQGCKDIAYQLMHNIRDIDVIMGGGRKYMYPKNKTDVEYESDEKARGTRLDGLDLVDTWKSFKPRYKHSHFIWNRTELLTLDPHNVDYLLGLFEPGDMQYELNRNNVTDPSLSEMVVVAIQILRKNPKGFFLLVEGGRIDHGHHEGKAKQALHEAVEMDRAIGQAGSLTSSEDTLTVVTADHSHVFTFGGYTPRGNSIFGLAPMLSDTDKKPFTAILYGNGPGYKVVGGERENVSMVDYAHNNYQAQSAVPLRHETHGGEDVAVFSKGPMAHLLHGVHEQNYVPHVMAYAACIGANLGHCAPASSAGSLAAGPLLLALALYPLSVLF
MT1-MMP txn act: MT1-MMP promoter reporter activation – cell-based, luciferase luminescence, primary screen; activation factor at 10 µM; 86,000 compounds, 0.16% hits; HT1080 MT1-MMP promoter luciferase reporter, overnight; stronger effect = higher value;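 active = activation factor of at least 2 for MT1-MMP transcription at 10 µM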
RORA act: activators of orphan receptor RORA, primary screen, cell-based, luminescence. activation, % at 10 µM. AID 560, 2006. 65,000 compounds, 1.5% hits. CHO-K1 Gal4-RORA LBD luciferase reporter; percent increase over mock-subtracted basal signal. Nuclear receptor ROR-alpha (Homo sapiens), P35398;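 active = activation above the mean of all tested compounds plus 3 SD, cut at about 49% in these data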;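 also: 0% = DMSO-treated RORA cells and 100% = added signal equal to DMSO minus mock-transfected cells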
AP complement: alternative complement pathway inhibitors, primary screen, biochemical, ELISA, human serum, orthogonally pooled compounds. inhibition, % at 5 µM. 62,000 compounds, 0.08% hits. LPS-coated ELISA, C3 deposition; tested in compound mixtures;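 active = inhibition above 30% in each of the two pooled mixtures holding the compound, so the lower value exceeds 30%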;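 also: 0% = serum in Mg-EGTA without compound and 100% = EDTA serum blank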
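Test system – human serum alternative complement pathway, C3 deposition on LPS-coated wells · Buffer or medium – diluted human serum in Mg2+-EGTA GVB++ · Compound dosing – 5 µM each compound, pools of ten, 50 µM per pool · Schedule – 1 h serum-compound exposure at 37 °C · Measured by – Anti-C3 ELISA, OD 450 nm · Read-out basis – percent inhibition of C3 deposition onto LPS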
Active calls of the source: *; nt = not tested or not shown. An excerpt weighted towards active compounds, which were near 2.2% of everything screened.

SMILES	SF1 activator	E coli RNAP	TNAP act DEA	MT1-MMP txn act	RORA act	AP complement
CCC(c1nnc(SCC(=O)NCCc2ccc(Cl)cc2Cl)o1)N(C)C (stereo not drawn)	-6	10	0.9	1.9	2	-5
O=C(COc1ccccc1Cl)Nc1ccc(Cl)cn1	74*	5	1	1.5	62*	10
CCOC(=O)N1CCN(C(=O)c2ccccc2-c2ccccc2)CC1	60*	3	0.9	0.5	17	8
c1ccc2nc3c(nc2c1)[nH]c1ccccc13	81*	-1	0.9	1.2	50*	7
Cc1nc(NC(=O)c2ccccc2)sc1-c1csc(N)n1	32	-1	0.9	1.3	81*	-1
CCCOc1ccc(S(=O)(=O)n2cc(Br)c(=O)[nH]c2=O)cc1	22	-4	0.9	1	50*	19
Cc1ccc(-n2ncc3c(N4CCCC(C)C4)ncnc32)c(C)c1 (stereo not drawn)	59*	3	0.9	1.1	43	1
COCc1nnc(NC(=O)c2ccco2)s1	7	-1	1	1.2	-15	26
Cn1c(C(C#N)C(=O)Cc2cccc3ccccc23)nc2ccccc21 (stereo not drawn)	-6	9	0.9	1	-22	5
COc1cccc(N2CCN(c3ncnc4c3cnn4-c3ccc(C)cc3C)CC2)c1	-37	5	1	1.2	-25	14
Cc1cc2cc(CNC(=O)Cc3cccs3)ccc2n1C	-19	7	0.9	nt	-13	10
CC(C)CNS(=O)(=O)c1ccc(C(=O)Nc2ccc3c(c2)OCCO3)cc1	9	5	0.9	1.9	73*	-4
COc1cccc(C(=O)Nc2cccc(NC(C)=O)c2)c1	16	nt	1	1.2	25	-15
CCOC(=O)c1cc2cc(OC)ccc2[nH]1	73*	nt	0.9	1.5	12	nt
CCOC(=O)CSc1nc(-c2ccc3c(c2)OCO3)ccc1C#N	64*	-2	0.9	1.7	7	nt
COC(=O)c1c(-c2ccccc2)csc1NC(=O)c1ccco1	40	-9	0.9	1.4	96*	-2
CC(NC(=O)CCSc1nc(-c2ccc3c(c2)OCO3)cc(C(F)(F)F)n1)c1ccccc1 (stereo not drawn)	nt	nt	nt	1	nt	nt
CC(=O)N(c1ccc(N(C(C)=O)S(=O)(=O)c2cccs2)cc1)S(=O)(=O)c1cccs1	13	24*	0.9	1	-26	-4
CCOC(=O)c1sc2nc3c(cc2c1N)COC(C)(CC)C3 (stereo not drawn)	nt	nt	nt	1.4	nt	nt
Cc1cc(C)n(-c2ccc(C(=O)Nc3sccc3C(N)=O)cc2)n1	62*	3	0.9	1.8	31	3
CCCCCOc1ccc(NS(C)(=O)=O)cc1	32	7	0.9	1.2	64*	-5
CCCCSc1nnc(-c2ccccc2N)c(=O)[nH]1	35	3	1	1.8	58*	3
CCN(CC)CCOC(=O)c1ccc(N=CC2=C(O)CC(C)(C)CC2=O)cc1	-5	-1	0.9	1.2	-17	16
c1ccc(CNc2nc3ccccc3[nH]2)cc1	0	-9	1	1	-14	10
CS(=O)(=O)c1ccc2nc(NC(=O)C3COc4ccccc4O3)sc2c1 (stereo not drawn)	52*	1	0.9	1.4	7	5
SMILES	SF1 activator	E coli RNAP	TNAP act DEA	MT1-MMP txn act	RORA act	AP complement
COc1ccc(NC(=O)CN(C)S(=O)(=O)c2cccs2)cc1	22	3	0.9	1.4	51*	13
Cc1ccc(NC(=O)c2ocnc2C)cc1Cl	72*	7	1	1.6	61*	3
c1ccc(CSc2nnc(-c3c[nH]c4ccccc34)o2)cc1	46	1	0.9	1.2	80*	1
CCOc1ccc2cc(C#N)c(SCC(=O)N3CCC(C)CC3)nc2c1	-2	-1	0.8	1.1	2	9
COc1ccc(-c2nc(SC)n(C(=O)c3ccco3)n2)cc1	58*	8	0.8	1.4	30	0
Cc1ccc(NC(=O)COC(=O)c2ccn(C)n2)cc1	10	0	0.9	1	-1	5
O=C(Cn1nnc(-c2ccccc2F)n1)Nc1ccc(S(=O)(=O)NC2CCCC2)cc1	8	4	0.9	1	-1	3
O=C(Nc1cnc2sccn2c1=O)c1ccccc1Cl	52*	4	1	1.2	29	0
Cc1cccc(NC(=O)CN(C)S(=O)(=O)c2cccs2)c1	nt	nt	nt	1.5	nt	nt
N#Cc1c(NC(=O)c2ccccc2)sc2c1CCCCC2	nt	nt	nt	0.7	nt	nt
Fc1ccc(-c2nnc(-c3ccc(Cl)cc3)o2)cc1	38	5	0.9	1.1	56*	14
O=C(Nc1nsc(-c2ccccc2)n1)c1cccs1	77*	5	0.9	0.7	47	7
COC(=O)C1C(=O)c2c([nH]c(C(=O)OC3CCCC3C)c2C)CC1C (stereo not drawn)	16	6	0.9	1.8	30	15
O=c1[nH]c(=O)n(Cc2ccco2)c2c1C(C(F)(F)F)(C(F)(F)F)N=C(Cc1ccccc1)N2	nt	nt	nt	1.2	nt	nt
CNc1sc(C(=O)c2ccccc2F)c(N)c1-c1nc2ccccc2s1	nt	nt	nt	2.1*	nt	nt
Cc1ccc(S(=O)(=O)CC#CCOC(=O)c2ccc([N+](=O)[O-])cc2)cc1	nt	nt	nt	1.1	nt	nt
CCNc1ccc(Br)cc(C(=O)/C=C/c2ccc(Cl)cc2Cl)c1=O	nt	nt	nt	1	nt	nt
CC(=O)c1cc2c(O)c(O)ccc2o1	-8	21*	0.9	1.2	-12	-5
COC(=O)CNC(=O)[C@@]1(C)C=C[C@@H](Cc2ccccc2)N1C(C)=O	nt	nt	nt	1.1	nt	nt
Cc1ccc2c(COC(=O)c3n[nH]c4ccccc34)cc(=O)oc2c1	45	nt	0.8	1.4	47	nt
CC(=O)c1c(N2CCN(C)CC2)[nH]c(-c2ccccc2)nc1=S	nt	nt	nt	1.1	nt	nt
COc1ccc(-c2cnn(-c3ccccc3)c2N)cc1OC	-5	nt	0.9	0.9	-8	15
O=C(Nc1ccc2c(c1)oc1ccccc12)c1cccnc1	55*	6	0.8	1.6	38	0
